Assay results published in ChEMBL document CHEMBL1165860, “Synthesis and potential cytotoxic activity of new phenanthrylphenol-pyrrolobenzodiazepines” (2010).
Active and inactive are the calls of the source. No cut-off for these calls is given here.

Key:
[1] = test system: MCF7; assay: Cell cycle arrest in human MCF7 cells assessed as accumulation at G0 phase at 4 uM after 24 hrs using propidium iodide staining by flow cytometry; assay type: functional
Procedure, shortened: (§1)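 MCF-7 cells were grown in DMEM with 10% fetal calf serum, penicillin and streptomycin, at 37 °C in 5% CO2. They were treated for 24 h at 2 and 4 µM, with DMSO-treated cells as controls. Cells were trypsinised, fixed in ice-cold 70% ethanol at 4 °C for 30 min, and RNaseA-treated at 37 °C for 30 min. Phases were read by flow cytometry.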

[2] = test system: MCF7; assay: Cell cycle arrest in human MCF7 cells assessed as accumulation at G0 phase after 24 hrs using propidium iodide staining by flow cytometry; assay type: functional, cell-based; procedure, shortened: as §1
[3] = test system: MCF7; assay: Induction of apoptosis in human MCF7 cells assessed as increase of caspase 8 activation at 4 uM after 1 hr by […] method; assay type: functional, cell-based
Procedure, shortened: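 Colorimetric caspase-8 kit on lysates of treated MCF-7 cells. The IETD-pNA substrate was incubated with cell lysate at 37 °C for 1 h, and absorbance was read at 405 nm. Untreated cells served as the control.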

[4] = test system: MCF7; assay: Increase of PARP cleavage in human MCF7 cells at 2 uM after 24 hrs by Western blot analysis; assay type: functional, cell-based
Procedure, shortened: (§2)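 MCF-7 cells were grown in DMEM with 10% FCS and penicillin/streptomycin at 37 °C in 5% CO2, then treated for 24 h. Cells were lysed in ice-cold RIPA buffer with protease inhibitors and NaF. Protein was measured by Bradford assay, and 30 µg per lane was run on 12% SDS-PAGE and transferred to PVDF. Antibody steps: primary at 4 °C overnight, HRP secondary 1:2000, chemiluminescent detection.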

[5] = test system: MCF7; assay: Increase of PARP cleavage in human MCF7 cells at 4 uM after 24 hrs by Western blot analysis; assay type: functional, cell-based; procedure, shortened: as §2
[6] = test system: K562; assay: Growth inhibition of human K562 cells after 24 hrs by MTT assay; assay type: functional; conditions: K562, 24 h
[7] = test system: MOLT-4; assay: Growth inhibition of human MOLT4 cells after 24 hrs by MTT assay; assay type: functional; conditions: MOLT-4, 24 h
[8] = test system: EKVX; assay: Growth inhibition of human EKVX cells after 24 hrs by MTT assay; assay type: functional
[9] = test system: NCI-H226; assay: Growth inhibition of human NCI-H226 cells after 24 hrs by MTT assay; assay type: functional; conditions: NCI-H226, 24 h
[10] = test system: NCI-H322M; assay: Growth inhibition of human NCI-H322M cells after 24 hrs by MTT assay; assay type: functional
[11] = test system: COLO 205; assay: Growth inhibition of human COLO205 cells after 24 hrs by MTT assay; assay type: functional; conditions: COLO 205, 24 h
[12] = test system: HCT-116; assay: Growth inhibition of human HCT116 cells after 24 hrs by MTT assay; assay type: functional; conditions: HCT-116, 24 h
[13] = test system: HT-29; assay: Growth inhibition of human HT-29 cells after 24 hrs by MTT assay; assay type: functional; conditions: HT-29, 24 h
[14] = test system: SW-620; assay: Growth inhibition of human SW620 cells after 24 hrs by MTT assay; assay type: functional; conditions: SW-620, 24 h
[15] = test system: SF-268; assay: Growth inhibition of human SF268 cells after 24 hrs by MTT assay; assay type: functional; conditions: SF-268, 24 h
[16] = test system: SF-539; assay: Growth inhibition of human SF539 cells after 24 hrs by MTT assay; assay type: functional; conditions: SF-539, 24 h
[17] = test system: SNB-19; assay: Growth inhibition of human SNB19 cells after 24 hrs by MTT assay; assay type: functional; conditions: SNB-19, 24 h
[18] = test system: U-251; assay: Growth inhibition of human U251 cells after 24 hrs by MTT assay; assay type: functional; conditions: U-251, 24 h
[19] = test system: M14; assay: Growth inhibition of human M14 cells after 24 hrs by MTT assay; assay type: functional; conditions: M14, 24 h
[20] = test system: SK-MEL-2; assay: Growth inhibition of human SK-MEL-2 cells after 24 hrs by MTT assay; assay type: functional; conditions: SK-MEL-2, 24 h
[21] = test system: SK-MEL-5; assay: Growth inhibition of human SK-MEL-5 cells after 24 hrs by MTT assay; assay type: functional; conditions: SK-MEL-5, 24 h
[22] = test system: OVCAR-4; assay: Growth inhibition of human OVCAR4 cells after 24 hrs by MTT assay; assay type: functional; conditions: OVCAR-4, 24 h
[23] = test system: OVCAR-8; assay: Growth inhibition of human OVCAR8 cells after 24 hrs by MTT assay; assay type: functional; conditions: OVCAR-8, 24 h
[24] = test system: DU-145; assay: Growth inhibition of human DU145 cells after 24 hrs by MTT assay; assay type: functional; conditions: DU-145, 24 h
[25] = test system: 786-0; assay: Growth inhibition of human 786-0 cells after 24 hrs by MTT assay; assay type: functional; conditions: 786-0, 24 h
[26] = test system: CAKI-1; assay: Growth inhibition of human Caki1 cells after 24 hrs by MTT assay; assay type: functional; conditions: CAKI-1, 24 h
[27] = test system: TK-10; assay: Growth inhibition of human TK10 cells after 24 hrs by MTT assay; assay type: functional; conditions: TK-10, 24 h
[28] = test system: MCF7; assay: Growth inhibition of human MCF7 cells after 24 hrs by MTT assay; assay type: functional; conditions: MCF7, 24 h
[29] = test system: MDA-MB-231; assay: Growth inhibition of human MDA-MB-231 cells after 24 hrs by MTT assay; assay type: functional; conditions: MDA-MB-231, 24 h
[30] = Growth inhibition of human Hs 578T cells after 24 hrs by MTT assay; assay type: functional
[31] = test system: MDA-MB-435; assay: Growth inhibition of human MDA-MB-435 cells after 24 hrs by MTT assay; assay type: functional; conditions: MDA-MB-435, 24 h
[32] = test system: T47D; assay: Growth inhibition of human T47D cells after 24 hrs by MTT assay; assay type: functional
[33] = test system: MCF7; assay: Cytotoxicity against human MCF7 cells at 2 uM after 24 hrs by MTT assay relative to control; assay type: functional
Procedure, shortened: (§3)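 MCF-7 cells were seeded at 10,000 cells/well in DMEM with 10% fetal calf serum. They were exposed to 0.5, 1, 2 and 4 µM for 24 h. MTT reduction to formazan was read at 570 nm, with untreated controls taken as 100% viability. DMSO-treated cells served as an additional control.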

[34] = test system: MCF7; assay: Cytotoxicity against human MCF7 cells at 4 uM after 24 hrs by MTT assay relative to control; assay type: functional, cell-based; procedure, shortened: as §3
[35] = test system: Nucleic Acid; assay: Inhibition of Escherichia coli pBR322 DNA cleavage after 16 hrs by RED100-restriction endonuclease digestion assay; assay type: nucleic-acid assay
Procedure, shortened: (§4)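 pBR322 DNA was preincubated with compound at final 2, 4, 8, 16 and 32 µM for 16 h at 37 °C. BamHI (10 U/µl) in BamHI buffer was then added for 2 h at 37 °C. Products were separated on agarose in 0.5× Tris–acetate EDTA at 80 V for 1 h and stained with ethidium bromide. Cut and uncut DNA served as controls.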

[36] = test system: Nucleic Acid; assay: Inhibition of Escherichia coli pBR322 DNA cleavage at 16 uM after 16 hrs by RED100-restriction endonuclease digestion assay; assay type: nucleic-acid assay; procedure, shortened: as §4
[37] = test system: MCF7; assay: Cell cycle arrest in human MCF7 cells assessed as accumulation at G0 phase at 2 uM after 24 hrs using propidium iodide staining by flow cytometry; assay type: functional; procedure, shortened: as §1
[38] = test system: MCF7; assay: Cell cycle arrest in human MCF7 cells assessed as accumulation at G1 phase at 2 uM after 24 hrs using propidium iodide staining by flow cytometry; assay type: functional; procedure, shortened: as §1
[39] = test system: MCF7; assay: Cell cycle arrest in human MCF7 cells assessed as accumulation at S phase at 2 uM after 24 hrs using propidium iodide staining by flow cytometry; assay type: functional; procedure, shortened: as §1

With `COc1cc2c(cc1OCCCOc1ccc(-c3cc4ccccc4c4ccccc34)cc1)N=C[C@@H]1CCCN1C2=O` the Activity [1] was 8.35%, the Activity [2] was “Dose-dependent effect” and the Activity [3] was “Active”. For the same compound, the Activity [4] was “Active”, the Activity [5] was “Active” and the GI50 [6] was 270 nM. It also gave a GI50 [7] of 180 nM, a GI50 [8] of 1050 nM and a GI50 [9] of 1170 nM. The GI50 [10] was 1590 nM, the GI50 [11] was 1190 nM and the GI50 [12] was 250 nM. It also gave a GI50 [13] of 890 nM, a GI50 [14] of 510 nM and a GI50 [15] of 860 nM. The GI50 [16] was 1760 nM, the GI50 [17] was 1160 nM and the GI50 [18] was 910 nM. For the same compound, the GI50 [19] was 570 nM, the GI50 [20] was 40 nM and the GI50 [21] was 1060 nM. The GI50 [22] was 580 nM, the GI50 [23] was 420 nM and the GI50 [24] was 400 nM. The GI50 [25] was 700 nM, the GI50 [26] was 400 nM and the GI50 [27] was 600 nM. For the same compound, the GI50 [28] was 170 nM, the GI50 [29] was 290 nM and the GI50 [30] was 1020 nM. The GI50 [31] was 240 nM, the GI50 [32] was 80 nM and the Activity [33] was “<=50%”. For the same compound, the Activity [34] was “Active”, the inhibition [35] was “Dose-dependent effect” and the inhibition [36] was 100%. It also gave an Activity [37] of 4.47%, an Activity [38] of 68.99% and an Activity [39] of 17.29%.
